The results in this text go back to the array DNA melting data of Ke et al. (doi:10.1101/2024.01.08.574731).

The nature of series [1]: folding enthalpy; higher = less favourable; fluorescence melt of hairpins on a sequencing array, two-state fit. Conditions: sodium 0.088 M. In a few lines: (§1)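 Two-state fits, bootstrapped, provided melting temperature and folding enthalpy from Cy3 fluorescence normalised to pre-quench Cy3 and to control constructs. Library hairpins with annealed Cy3 and quencher oligos were imaged on a sequenced MiSeq flow cell in 50 mM Na-HEPES pH 8.0, 25 mM NaCl, at 2.5 °C intervals up to 60 °C. Four replicates were combined with inverse-variance weighting. A 9.35 °C upward shift was applied to fitted temperatures to match UV melts.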

Series [2] is described as follows: melting temperature; fluorescence melt of hairpins on a sequencing array, two-state fit, raised by 9.35 °C to match UV melts. Conditions: sodium 0.088 M. The method in brief:
as §1

In the case of GATCTGTTGTCAGATC ((((((....)))))), the folding enthalpy in series [1] is -37.1 kcal/mol. Further, the Tm in series [2] was 50.9 °C.
For GGAACTCGAAAGAGGTCC (((.(((....))).))), in that order: -39 kcal/mol and 60 °C.
For GACCCTCCGAAAGGAGTC (((..(((....)))))), in that order: -7.33 kcal/mol and 23.4 °C.
For GTAGGACGAAAGTCGTAC (((.(((....))).))), in that order: -35.6 kcal/mol and 53.2 °C.
With GCACCCGAAAGGGGGTGC ((((((....)))..))), in series [1], the folding enthalpy was -21 kcal/mol. Moreover, in series [2], the Tm was determined as 66.8 °C.
For GATCGTACCAACGATC ((((((....)))))), in that order: -36.7 kcal/mol and 55.5 °C.
For GAATCAGGAAACCGATTC (((((.(....).))))), in that order: -26.3 kcal/mol and 37.8 °C.
As for GTCACCGGAAACAGTGAC (((((.(....).))))), the folding enthalpy in series [1] was -32.4 kcal/mol. Besides, the Tm in series [2] worked out at 44.9 °C.
For GCCAACGAAAGTTAGGC ((((((....))).))), in that order: -28.9 kcal/mol and 52.8 °C.
For CGGCCGGAAACGGAGCCG ((((((....)))..))), in that order: -34.7 kcal/mol and 54.6 °C.
For GGGCTCGAAAGAGCTCCC ((((((....)))..))), in that order: -10.6 kcal/mol and 50 °C.
In the case of GCCAACGAAAGTTACGGC ((((((....)))..))), in series [1], the folding enthalpy is -26.1 kcal/mol. Moreover, the Tm in series [2] is 41.3 °C.
For GCTTTGCGAAAGCTCAGC (((..((....))..))), in that order: -14.4 kcal/mol and 44.3 °C.
For GTGACCACGAAAGTGCAC (((..(((....)))))), in that order: -12 kcal/mol and 32 °C.
Regarding GGGTGCGAAAGCATACCC ((((((....)))..))), the folding enthalpy in series [1] is -19.8 kcal/mol. Further, the Tm in series [2] stood at 53.5 °C.
On to GTAAAGCGAAAGCTTAC (((.(((....)))))), for which, in series [1], the folding enthalpy was -12.8 kcal/mol. In series [2], the Tm was found to be 42.6 °C.
Turning to GTACGCGAAAGCGCTTAC ((((((....)))..))), the folding enthalpy in series [1] was -9.36 kcal/mol. Besides, the Tm in series [2] was determined as 29.4 °C.
Consider GGCGACGAAAGTCAGCC ((((((....))).))), for which the folding enthalpy in series [1] is -28.1 kcal/mol. The Tm in series [2] came out at 65.6 °C.
For GCGATGCTTCGC ((((....)))), in that order: -20.2 kcal/mol and 62.3 °C.
For GTCGTCGAAAGACCGGAC ((((((....)))..))), in that order: -16.9 kcal/mol and 37.4 °C.
As to GCTGAGGGAAACCTCGGC ((.((((....)))).)), the folding enthalpy in series [1] is -39.9 kcal/mol. In series [2], the Tm was 56.8 °C.
Consider GAACGGGGAAACCCGTTC (((((((....))))))), for which the folding enthalpy in series [1] is -34.2 kcal/mol. Also, in series [2], the Tm was 67.9 °C.
For GCGGTGAGCCGC ((((....)))), the folding enthalpy in series [1] is -23 kcal/mol. The Tm in series [2] stood at 66.8 °C.
For GGATAGGGAAACCTATCC (((((((....))))))), in that order: -47.9 kcal/mol and 56.8 °C.
Regarding GATCTGCCCCAGATC ((((((...)))))), the folding enthalpy in series [1] is -33.6 kcal/mol. In addition, the Tm in series [2] was found to be 49.2 °C.
For the sequence GTAGGCGGAAACGCTTGC (.(.(((....))).).), in series [1], the folding enthalpy is -11.6 kcal/mol. In series [2], the Tm was determined as 30.3 °C.
For GCAATCGAAAGATCTGC ((((((....))).))), in that order: -18 kcal/mol and 35.2 °C.
As to GGTGAGGGAAACTTCACC (((((.(....).))))), the folding enthalpy in series [1] was -32.1 kcal/mol. Also, in series [2], the Tm stood at 46.8 °C.
For GCACGGCGAAAGCGGAGC ((.(.((....)).).)), in that order: -17.7 kcal/mol and 44.7 °C.
For GGATACGAAAGTAGATCC ((((((....)))..))), in that order: -17.9 kcal/mol and 34.7 °C.
For GGTGATGGAAACATCACC (((((((....))))))), in that order: -39.6 kcal/mol and 65.6 °C.
GAGAGCGAAAGCTACCTC ((((((....)))..))): in series [1], the folding enthalpy is -10.4 kcal/mol. Further, the Tm in series [2] came out at 30.1 °C.
For GATCTCTTGCGAGATC ((((((....)))))), in that order: -42.4 kcal/mol and 51.9 °C.
For GAAGGGAAACCTTC (((((....))))), in that order: -20.9 kcal/mol and 42.5 °C.
For GCAATCCGAAAGGACTGC (((.(((....))).))), in that order: -17.6 kcal/mol and 49.8 °C.
Take GGGTTTGGAAACAAATCC ((.((((....)))).)): the folding enthalpy in series [1] is -39.6 kcal/mol. Also, the Tm in series [2] was determined as 47.4 °C.
GAGCACGGAAACATGCTC (((((.(....).))))): in series [1], the folding enthalpy was -35 kcal/mol. Moreover, the Tm in series [2] came to 45.4 °C.
For GGTTCTCCGAAAGGAACC (((..(((....)))))), in that order: -20.8 kcal/mol and 42.9 °C.
GCAACCCCGAAAGGGTGC (((..(((....)))))): the folding enthalpy in series [1] is -19.2 kcal/mol. The Tm in series [2] stood at 55.8 °C.
For GCTTTCGAAAGAAAGC ((((((....)))))), in that order: -42.3 kcal/mol and 65.1 °C.
For GATCTATCTGTAGATC ((((((....)))))), in that order: -33.9 kcal/mol and 42.9 °C.
For GCATAGCGAAAGCTGAGC ((..(((....)))..)), in that order: -15.7 kcal/mol and 46 °C.
As for GCGCAGACGAAAGTCCGC (((..(((....)))))), the folding enthalpy in series [1] was -25 kcal/mol. Further, in series [2], the Tm stood at 52.4 °C.
Consider GCTAACCCGAAAGGGAGC (((..(((....)))))), for which the folding enthalpy in series [1] is -15.6 kcal/mol. Also, the Tm in series [2] is 41.1 °C.
For GTCCCCGAAAGGGATGAC ((((((....)))..))), in that order: -14.6 kcal/mol and 44.8 °C.
For GCGACGCGAAAGCATCGC ((((.((....)).)))), in that order: -43.2 kcal/mol and 66.9 °C.
For GCATACGAAAGTATGC ((((((....)))))), in that order: -35.3 kcal/mol and 67.9 °C.
Turning to GTGACACGAAAGTGCAC (((.(((....)))))), the folding enthalpy in series [1] was -17.3 kcal/mol. Besides, the Tm in series [2] is 53.2 °C.
For GGTGGCGGAAACGTCGCC ((.(.((....)).).)), in that order: -39.9 kcal/mol and 54.2 °C.
For GCGGGGGGAAACCCCTGC ((.((((....)))).)), in that order: -31.9 kcal/mol and 61.9 °C.
For GTTTGTGGAAACGTAAAC ((((..(....)..)))), the folding enthalpy in series [1] was -13.6 kcal/mol. For the same sequence, the Tm in series [2] was 29.1 °C.
For GTGTTCGAAAGAAACCAC ((((((....)))..))), in that order: -10.4 kcal/mol and 27.4 °C.
For GATCAAGATATTGATC ((((((....)))))), in that order: -34.7 kcal/mol and 48.5 °C.
For GCCGCGCGAAAGCGTAGC ((..(((....)))..)), in that order: -13.8 kcal/mol and 48.9 °C.
In the case of GCTTGCGGAAACGCAGGC ((.((((....)))).)), the folding enthalpy in series [1] is -35.1 kcal/mol. Moreover, in series [2], the Tm came out at 62.8 °C.
For the sequence GGTTTCGGAAACGAAGTC (..((((....))))..), in series [1], the folding enthalpy is -10.3 kcal/mol. Further, the Tm in series [2] was found to be 26.4 °C.
For GATCGTCTACACGATC ((((((....)))))), in that order: -39.8 kcal/mol and 53.9 °C.
For GGTCAGGGAAACCTGGCC ((.((((....)))).)), in that order: -42.2 kcal/mol and 57.5 °C.
For GACTGAGGAAACTCAGCC (.(((((....))))).), in that order: -16.9 kcal/mol and 43.4 °C.
On to GAAGACACGAAAGTGTTC (((..(((....)))))), for which the folding enthalpy in series [1] is -10.1 kcal/mol. The Tm in series [2] was found to be 31.9 °C.
Turning to GGCACACGAAAGTGAGCC (((.(((....))).))), the folding enthalpy in series [1] was -38.1 kcal/mol. Further, in series [2], the Tm turned out to be 63.5 °C.
For GATCAGCGCCTGATC ((((((...)))))), in that order: -38.9 kcal/mol and 48.7 °C.
For GCCTATGGAAACGTAGGC (((((.(....).))))), in that order: -39.8 kcal/mol and 51.1 °C.
For AGATCGAAAGATCT (((((....))))), in that order: -23.2 kcal/mol and 50.9 °C.
For GCGACTGGAAACAATCGC ((((.((....)).)))), in series [1], the folding enthalpy was -40.4 kcal/mol. For the same sequence, the Tm in series [2] worked out at 45.5 °C.
As for GATCGATTGCTCGATC ((((((....)))))), the folding enthalpy in series [1] was -31.9 kcal/mol. Further, the Tm in series [2] is 51.2 °C.
For GCACCCGGAAACGAGTGC ((((.((....)).)))), in that order: -48.8 kcal/mol and 51.6 °C.
For the sequence GAAACCGGAAACAGTTTC (((((.(....).))))), in series [1], the folding enthalpy was -25 kcal/mol. In addition, the Tm in series [2] is 30.8 °C.
GAGGCAGCGAAAGCTCTC (((..(((....)))))): in series [1], the folding enthalpy is -10.2 kcal/mol. The Tm in series [2] came out at 31.8 °C.
Turning to GGGTTCGAAAGAAGGCCC ((((((....)))..))), the folding enthalpy in series [1] was -20.7 kcal/mol. Besides, the Tm in series [2] worked out at 35.6 °C.
For GCGGGCCGCCGC ((((....)))), in that order: -15.5 kcal/mol and 61.5 °C.
For GGCAAAGGAAACCTTGCC (((((.(....).))))), the folding enthalpy in series [1] was -31.5 kcal/mol. The Tm in series [2] was found to be 49.3 °C.
For GATCGCAAGAGCGATC ((((((....)))))), in that order: -34 kcal/mol and 67.8 °C.
Regarding GAAGGTGGAAACACCCTC ((.((((....)))).)), in series [1], the folding enthalpy is -12.1 kcal/mol. The Tm in series [2] came to 33.8 °C.
